According to ChEMBL document CHEMBL4350961, “Discovery of Pyrrolo[3,2- d]pyrimidin-4-one Derivatives as a New Class of Potent and Cell-Active Inhibitors of P300/CBP-Associated Factor Bromodomain” (J Med Chem, 2019):
The source made the active and inactive calls. No cut-off for these calls is given here.

Legend:
[1] = organism: Homo sapiens; test: Inhibition of recombinant full-length human PI3K p110delta/p85alpha N253S mutant at 10 uM using phosphatidylinositol-4, 5-bisphosphate as substrate measured after 40 mins by fluorescence assay
[2] = molecular target: T1, Nucleosome-remodeling factor subunit BPTF (Homo sapiens, UniProt Q12830); test: Binding affinity to human N-terminal His-tagged FALZ by isothermal titration calorimetry
In short: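 Bromodomain (His-tag removed by TEV for PCAF and GCN5) in the syringe, ligand in the cell. One 0.4 μL injection, then 19 of 2 μL. Dilution heat subtracted; KD from an independent single-site binding model.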

[3] = molecular target: Bromodomain-containing protein 4 (Homo sapiens) (UniProt O60885); test: Binding affinity to human N-terminal His-tagged BRD4 bromodomain1 assessed as change in melting temperature at 10 uM by SYPRO orange dye-based fluorescence assay
In short: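 Thermal shift with His-tagged human bromodomain at 2 μM final in 10 mM HEPES pH 7.5, 500 mM NaCl. Compound at 10 μM final with 0.1% DMSO; SYPRO Orange at 1:1000. Equilibrated 3 min at 25 °C, then heated from 25 to 95 °C at 1 °C/min. Melting temperature shift taken from fluorescence; at least duplicate.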

[4] = molecular target: T1, Nucleosome-remodeling factor subunit BPTF; test: Binding affinity to human partial length FALZ (S2791 to H2911 residues) expressed in bacterial expression system at 1 uM by BROMOscan assay
In short: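 BROMOscan bromodomain cross-screen run by an outside service, compound at 1 µM against 32 recombinant bromodomains. Binding given as percent of control.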

[5] = molecular target: Bromodomain and WD repeat-containing protein 1 (Homo sapiens) (UniProt Q9NSI6); test: Binding affinity to human partial length WDR9 bromodomain 2 (A1310 to E1430 residues) expressed in bacterial expression system at 1 uM by BROMOscan assay
Bromodomain and WD repeat-containing protein 1 (Homo sapiens), sequence (Q9NSI6 whole entry, the tested form may be a part): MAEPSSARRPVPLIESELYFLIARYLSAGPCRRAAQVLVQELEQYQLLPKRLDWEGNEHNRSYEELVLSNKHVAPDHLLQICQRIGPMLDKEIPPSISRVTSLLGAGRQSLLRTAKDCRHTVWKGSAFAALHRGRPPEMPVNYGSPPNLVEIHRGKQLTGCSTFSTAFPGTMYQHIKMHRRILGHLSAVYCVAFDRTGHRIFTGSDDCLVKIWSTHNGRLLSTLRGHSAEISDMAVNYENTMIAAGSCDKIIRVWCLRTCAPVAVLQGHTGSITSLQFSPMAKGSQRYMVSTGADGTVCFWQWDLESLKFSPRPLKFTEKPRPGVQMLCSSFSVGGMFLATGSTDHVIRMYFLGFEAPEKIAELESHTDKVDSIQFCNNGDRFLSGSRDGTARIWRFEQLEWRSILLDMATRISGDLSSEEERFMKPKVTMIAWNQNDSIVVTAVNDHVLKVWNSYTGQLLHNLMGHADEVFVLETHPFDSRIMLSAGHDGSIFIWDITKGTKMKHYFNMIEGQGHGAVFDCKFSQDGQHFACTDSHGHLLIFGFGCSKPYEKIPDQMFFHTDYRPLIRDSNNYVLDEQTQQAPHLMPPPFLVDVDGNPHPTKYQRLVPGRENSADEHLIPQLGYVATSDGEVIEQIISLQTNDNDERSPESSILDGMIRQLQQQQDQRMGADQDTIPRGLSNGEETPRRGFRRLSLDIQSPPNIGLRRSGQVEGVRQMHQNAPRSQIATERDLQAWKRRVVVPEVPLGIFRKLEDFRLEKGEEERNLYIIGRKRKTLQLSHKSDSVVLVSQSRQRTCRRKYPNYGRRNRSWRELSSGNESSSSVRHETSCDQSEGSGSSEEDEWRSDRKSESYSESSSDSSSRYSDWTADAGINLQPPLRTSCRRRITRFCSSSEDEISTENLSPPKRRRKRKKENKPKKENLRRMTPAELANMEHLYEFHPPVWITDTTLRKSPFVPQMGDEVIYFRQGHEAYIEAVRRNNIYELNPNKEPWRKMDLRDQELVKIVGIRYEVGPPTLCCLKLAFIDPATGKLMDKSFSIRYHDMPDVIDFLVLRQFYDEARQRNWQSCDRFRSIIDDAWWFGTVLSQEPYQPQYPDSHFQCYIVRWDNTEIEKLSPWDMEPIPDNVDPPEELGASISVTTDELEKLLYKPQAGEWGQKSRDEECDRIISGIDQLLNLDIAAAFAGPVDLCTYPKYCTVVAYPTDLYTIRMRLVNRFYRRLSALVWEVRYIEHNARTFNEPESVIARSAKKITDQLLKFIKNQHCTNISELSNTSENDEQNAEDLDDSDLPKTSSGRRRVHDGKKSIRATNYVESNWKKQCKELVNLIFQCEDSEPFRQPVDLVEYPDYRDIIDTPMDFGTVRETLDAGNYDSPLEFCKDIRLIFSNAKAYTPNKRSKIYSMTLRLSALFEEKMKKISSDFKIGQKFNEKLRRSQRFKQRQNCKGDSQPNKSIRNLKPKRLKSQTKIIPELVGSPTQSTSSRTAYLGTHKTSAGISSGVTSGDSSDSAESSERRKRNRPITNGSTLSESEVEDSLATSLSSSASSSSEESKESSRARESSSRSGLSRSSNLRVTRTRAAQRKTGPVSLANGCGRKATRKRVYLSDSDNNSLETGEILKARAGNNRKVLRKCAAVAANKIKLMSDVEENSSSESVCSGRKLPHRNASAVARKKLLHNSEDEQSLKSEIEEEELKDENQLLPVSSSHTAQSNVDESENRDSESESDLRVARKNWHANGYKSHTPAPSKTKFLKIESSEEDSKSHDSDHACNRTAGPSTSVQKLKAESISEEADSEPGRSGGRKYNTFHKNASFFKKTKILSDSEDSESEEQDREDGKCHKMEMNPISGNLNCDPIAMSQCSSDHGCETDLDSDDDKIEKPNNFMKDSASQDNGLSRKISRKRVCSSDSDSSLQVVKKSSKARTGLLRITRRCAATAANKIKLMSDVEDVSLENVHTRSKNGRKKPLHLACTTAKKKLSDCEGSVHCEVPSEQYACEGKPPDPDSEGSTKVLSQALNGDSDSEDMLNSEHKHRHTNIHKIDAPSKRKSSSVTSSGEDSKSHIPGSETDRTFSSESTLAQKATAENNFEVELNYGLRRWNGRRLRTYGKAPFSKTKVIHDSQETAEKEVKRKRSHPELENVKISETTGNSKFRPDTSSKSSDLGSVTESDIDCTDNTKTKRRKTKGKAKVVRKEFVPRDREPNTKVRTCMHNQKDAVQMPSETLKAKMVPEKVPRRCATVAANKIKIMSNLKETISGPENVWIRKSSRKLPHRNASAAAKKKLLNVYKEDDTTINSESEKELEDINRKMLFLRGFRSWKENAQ
In short: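 Outsourced competition-binding profiling (BROMOscan) at a single concentration of 1 µM against 32 recombinant bromodomains; binding expressed as percentage of control.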

[6] = molecular target: Tyrosine-protein kinase ABL2 (Homo sapiens) (UniProt P42684); test: Inhibition of recombinant human ARG (38 to end residues) at 10 uM using EAIYAAPFAKKK as substrate measured after 40 mins in presence of [gamma33P]ATP by scintillation counting method
Tyrosine-protein kinase ABL2 (Homo sapiens), sequence (P42684 whole entry): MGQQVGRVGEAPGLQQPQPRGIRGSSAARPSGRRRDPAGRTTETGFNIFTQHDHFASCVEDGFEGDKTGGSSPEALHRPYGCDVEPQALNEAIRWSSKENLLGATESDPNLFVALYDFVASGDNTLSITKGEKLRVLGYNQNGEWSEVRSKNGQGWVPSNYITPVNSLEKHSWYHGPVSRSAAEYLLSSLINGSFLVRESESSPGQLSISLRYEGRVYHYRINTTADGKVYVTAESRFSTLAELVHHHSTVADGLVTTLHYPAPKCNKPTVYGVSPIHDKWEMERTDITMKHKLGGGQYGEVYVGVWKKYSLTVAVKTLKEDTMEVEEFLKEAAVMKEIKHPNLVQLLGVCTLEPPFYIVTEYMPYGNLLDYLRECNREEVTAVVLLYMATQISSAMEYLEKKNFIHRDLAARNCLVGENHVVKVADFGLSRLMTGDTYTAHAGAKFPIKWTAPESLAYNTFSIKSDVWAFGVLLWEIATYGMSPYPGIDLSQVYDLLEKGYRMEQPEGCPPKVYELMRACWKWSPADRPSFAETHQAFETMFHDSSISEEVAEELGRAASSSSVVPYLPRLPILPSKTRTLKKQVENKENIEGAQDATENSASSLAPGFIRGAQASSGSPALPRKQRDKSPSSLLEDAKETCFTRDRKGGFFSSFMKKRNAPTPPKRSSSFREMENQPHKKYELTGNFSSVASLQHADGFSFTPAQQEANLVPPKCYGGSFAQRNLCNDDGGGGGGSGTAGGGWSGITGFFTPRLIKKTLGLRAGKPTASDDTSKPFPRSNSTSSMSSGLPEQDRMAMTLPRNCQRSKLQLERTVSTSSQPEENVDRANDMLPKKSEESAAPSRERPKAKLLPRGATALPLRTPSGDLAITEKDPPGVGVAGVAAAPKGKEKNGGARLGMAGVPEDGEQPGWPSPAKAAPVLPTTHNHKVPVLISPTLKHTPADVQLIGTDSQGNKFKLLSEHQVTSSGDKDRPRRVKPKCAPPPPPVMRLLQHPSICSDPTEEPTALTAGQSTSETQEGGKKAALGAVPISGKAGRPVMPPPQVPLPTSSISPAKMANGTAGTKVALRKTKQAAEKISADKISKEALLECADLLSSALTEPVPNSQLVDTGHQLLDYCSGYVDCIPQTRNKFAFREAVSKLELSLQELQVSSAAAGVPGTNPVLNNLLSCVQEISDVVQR

[7] = molecular target: Aurora kinase C (Homo sapiens) (UniProt Q9UQB9); test: Inhibition of recombinant human AURKC (35 to end residues) at 10 uM using AKRRRLSSLRA as substrate measured after 40 mins in presence of [gamma33P]ATP by scintillation counting method
[8] = molecular target: BMP-2-inducible protein kinase (Homo sapiens) (UniProt Q9NSY1); test: Inhibition of recombinant human BIKepsilon at 10 uM using peptide substrate measured after 120 mins in presence of [gamma33P]ATP by scintillation counting method
[9] = molecular target: Tyrosine-protein kinase BTK (Homo sapiens) (UniProt Q06187); test: Inhibition of full-length recombinant human BTK at 10 uM using KVEKIGEGTYGVVYK as substrate measured after 40 mins in presence of [gamma33P]ATP by scintillation counting method
In short: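 Kinase panel of 422 kinases screened by Eurofins KinaseProfiler at a single test-compound concentration of 10 µM.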

[10] = molecular target: Transient receptor potential cation channel subfamily M member 7 (Homo sapiens) (UniProt Q96QT4); test: Inhibition of recombinant human CHAK1 (1180 to end residues) at 10 uM using myelin basic protein as substrate measured after 40 mins in presence of [gamma33P]ATP by scintillation counting method
[11] = molecular target: Serine/threonine-protein kinase 35 (Homo sapiens) (UniProt Q8TDR2); test: Inhibition of recombinant full length human CLIK1 at 10 uM using RSRSRSRSRSRSRSR as substrate measured after 40 mins in presence of [gamma33P]ATP by scintillation counting method
[12] = molecular target: Dual specificity protein kinase CLK1 (Homo sapiens) (UniProt P49759); test: Inhibition of recombinant human CLK1 (130 to end residues) at 10 uM using ERMRPRKRQGSVRRRV as substrate measured after 40 mins in presence of [gamma33P]ATP by scintillation counting method
Dual specificity protein kinase CLK1 (Homo sapiens), sequence (P49759 whole entry, looked up): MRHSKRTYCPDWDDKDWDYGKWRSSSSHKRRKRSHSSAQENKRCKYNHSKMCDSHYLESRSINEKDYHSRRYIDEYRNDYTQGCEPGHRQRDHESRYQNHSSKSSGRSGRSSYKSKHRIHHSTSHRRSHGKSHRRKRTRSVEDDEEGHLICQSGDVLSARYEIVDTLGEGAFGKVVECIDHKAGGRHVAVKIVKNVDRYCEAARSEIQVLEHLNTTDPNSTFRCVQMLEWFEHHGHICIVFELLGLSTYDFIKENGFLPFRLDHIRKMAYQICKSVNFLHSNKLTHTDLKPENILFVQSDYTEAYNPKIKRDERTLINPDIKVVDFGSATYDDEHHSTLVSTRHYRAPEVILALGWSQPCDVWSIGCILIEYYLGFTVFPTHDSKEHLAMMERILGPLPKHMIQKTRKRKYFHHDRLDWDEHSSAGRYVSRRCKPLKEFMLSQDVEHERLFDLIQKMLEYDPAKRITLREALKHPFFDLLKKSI

[13] = molecular target: Receptor-type tyrosine-protein kinase FLT3 (Homo sapiens) (UniProt P36888); test: Inhibition of recombinant human Flt3 (564 to end residues) at 10 uM using EAIYAAPFAKKK as substrate measured after 40 mins in presence of [gamma33P]ATP by scintillation counting method
[14] = molecular target: Serine/threonine-protein kinase/endoribonuclease IRE1 (Homo sapiens) (UniProt O75460); test: Inhibition of recombinant human IRE1 (465 to end residues) at 10 uM using myelin basic protein as substrate measured after 40 mins in presence of [gamma33P]ATP by scintillation counting method
[15] = test system: Hepatocyte growth factor receptor (Homo sapiens), P08581 [M1250T]; test: Inhibition of recombinant human MET A1209G/V1290L/M1268T mutant (974 to end residues) at 10 uM using KKKGQEEEYVFIE as substrate measured after 40 mins in presence of [gamma33P]ATP by scintillation counting method
[16] = molecular target: MAPK/MAK/MRK overlapping kinase (Homo sapiens) (UniProt Q9UQ07); test: Inhibition of recombinant human MOK (1 to 343 residues) at 10 uM using RSRSRSRSRSRSRSR as substrate measured after 40 mins in presence of [gamma33P]ATP by scintillation counting method
[17] = test system: TGF-beta receptor type-1 (Homo sapiens), P36897 [T204D]; test: Inhibition of human TGFBR1 T204D mutant (200 to end residues) using casein as substrate measured after 40 mins in presence of [gamma33P]ATP by scintillation counting method
TGF-beta receptor type-1 (Homo sapiens), P36897 [T204D], sequence (P36897 whole entry T204D): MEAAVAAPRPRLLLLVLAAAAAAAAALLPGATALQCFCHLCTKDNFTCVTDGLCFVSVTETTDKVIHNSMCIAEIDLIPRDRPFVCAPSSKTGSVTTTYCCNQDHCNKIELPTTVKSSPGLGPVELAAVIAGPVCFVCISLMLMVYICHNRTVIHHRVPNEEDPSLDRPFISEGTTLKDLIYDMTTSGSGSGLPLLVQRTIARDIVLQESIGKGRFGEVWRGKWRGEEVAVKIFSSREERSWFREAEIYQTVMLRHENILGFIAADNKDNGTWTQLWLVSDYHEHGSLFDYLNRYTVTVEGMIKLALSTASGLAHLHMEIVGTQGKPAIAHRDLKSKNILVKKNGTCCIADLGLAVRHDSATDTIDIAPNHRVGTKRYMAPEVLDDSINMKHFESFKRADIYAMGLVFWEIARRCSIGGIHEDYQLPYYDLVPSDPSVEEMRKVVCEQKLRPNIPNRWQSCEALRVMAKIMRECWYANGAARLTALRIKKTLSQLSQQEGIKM

[18] = molecular target: PI3K p110 beta/p85 alpha (Homo sapiens) (UniProt P27986+P42338); test: Inhibition of recombinant full-length human PI3K p110beta/p85alpha at 10 uM using phosphatidylinositol-4, 5-bisphosphate as substrate measured after 40 mins by fluorescence assay; assay type: protein-complex assay
[19] = molecular target: PI3K p110 delta/p85 alpha (Mus musculus) (UniProt P26450+O35904); test: Inhibition of recombinant full-length mouse PI3K p110delta/p85alpha at 10 uM using phosphatidylinositol-4, 5-bisphosphate as substrate measured after 40 mins by HTRF assay; assay type: protein-complex assay
[20] = molecular target: G protein-coupled receptor kinase 5 (Homo sapiens) (UniProt P34947); test: Inhibition of recombinant full-length human GRK5 at 10 uM using casein as substrate measured after 40 mins in presence of [gamma33P]ATP by scintillation counting method
G protein-coupled receptor kinase 5 (Homo sapiens), sequence (P34947 whole entry, looked up): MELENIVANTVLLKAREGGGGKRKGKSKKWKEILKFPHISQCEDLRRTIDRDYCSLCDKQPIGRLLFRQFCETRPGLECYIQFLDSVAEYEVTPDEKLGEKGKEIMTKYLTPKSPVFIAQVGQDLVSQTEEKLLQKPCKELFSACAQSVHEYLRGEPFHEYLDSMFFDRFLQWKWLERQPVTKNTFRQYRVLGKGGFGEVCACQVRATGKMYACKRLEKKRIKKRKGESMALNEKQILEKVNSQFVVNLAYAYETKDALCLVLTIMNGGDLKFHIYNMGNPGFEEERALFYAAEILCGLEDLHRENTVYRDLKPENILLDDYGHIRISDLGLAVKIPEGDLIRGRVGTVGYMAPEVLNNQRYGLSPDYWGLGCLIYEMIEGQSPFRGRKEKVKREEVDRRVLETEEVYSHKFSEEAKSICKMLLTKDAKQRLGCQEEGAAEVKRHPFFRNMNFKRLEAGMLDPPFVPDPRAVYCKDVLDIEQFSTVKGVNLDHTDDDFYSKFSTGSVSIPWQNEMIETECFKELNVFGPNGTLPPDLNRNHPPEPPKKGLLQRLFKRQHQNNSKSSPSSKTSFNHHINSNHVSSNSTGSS

SMILES: CN1C[C@H](Nc2nc3cc[nH]c3c(=O)n2C)C[C@H](c2ccc3c(c2)OCCO3)C1
- inhibition [1]: inactive
- Kd [2]: 917 nM
- ΔTm [3]: 0.1 °C
- Activity [4]: Active
- Activity [5]: inactive
- inhibition [6]: inactive
- inhibition [7]: inactive
- inhibition [8]: inactive
- inhibition [9]: inactive
- inhibition [10]: inactive
- inhibition [11]: inactive
- inhibition [12]: inactive
- inhibition [13]: inactive
- inhibition [14]: inactive
- inhibition [15]: inactive
- inhibition [16]: inactive
- inhibition [17]: inactive
- inhibition [18]: inactive
- inhibition [19]: inactive
- inhibition [20]: inactive
